Laboratory results from ChEMBL document CHEMBL1133762, “Aureobasidins: structure-activity relationships for the inhibition of the human MDR1 P-glycoprotein ABC-transporter” (J Med Chem, 2000).
In brackets after ≈: the same amount, converted by molar mass. Square brackets hold non-standard residues; d marks the D form. Peptide text beside a SMILES is read from it. Hmp(2R,3S) = CC[C@H](C)[C@@H](O)C(=O)O; NMeVal(β-OH) = CN[C@H](C(=O)O)C(C)(C)O; NMeF = CN[C@@H](Cc1ccccc1)C(=O)O; NMeV = CN[C@H](C(=O)O)C(C)C

Assays:
[1] = molecular target: T1, ATP-dependent translocase ABCB1 (Homo sapiens, UniProt P08183); assay: (§1) Human MDR1 Pgp inhibitory activity by using standard calcein-AM efflux method with the human leukemia CEM cells.; assay type: cell-based, CCRF-CEM
T1 sequence (P08183 whole entry): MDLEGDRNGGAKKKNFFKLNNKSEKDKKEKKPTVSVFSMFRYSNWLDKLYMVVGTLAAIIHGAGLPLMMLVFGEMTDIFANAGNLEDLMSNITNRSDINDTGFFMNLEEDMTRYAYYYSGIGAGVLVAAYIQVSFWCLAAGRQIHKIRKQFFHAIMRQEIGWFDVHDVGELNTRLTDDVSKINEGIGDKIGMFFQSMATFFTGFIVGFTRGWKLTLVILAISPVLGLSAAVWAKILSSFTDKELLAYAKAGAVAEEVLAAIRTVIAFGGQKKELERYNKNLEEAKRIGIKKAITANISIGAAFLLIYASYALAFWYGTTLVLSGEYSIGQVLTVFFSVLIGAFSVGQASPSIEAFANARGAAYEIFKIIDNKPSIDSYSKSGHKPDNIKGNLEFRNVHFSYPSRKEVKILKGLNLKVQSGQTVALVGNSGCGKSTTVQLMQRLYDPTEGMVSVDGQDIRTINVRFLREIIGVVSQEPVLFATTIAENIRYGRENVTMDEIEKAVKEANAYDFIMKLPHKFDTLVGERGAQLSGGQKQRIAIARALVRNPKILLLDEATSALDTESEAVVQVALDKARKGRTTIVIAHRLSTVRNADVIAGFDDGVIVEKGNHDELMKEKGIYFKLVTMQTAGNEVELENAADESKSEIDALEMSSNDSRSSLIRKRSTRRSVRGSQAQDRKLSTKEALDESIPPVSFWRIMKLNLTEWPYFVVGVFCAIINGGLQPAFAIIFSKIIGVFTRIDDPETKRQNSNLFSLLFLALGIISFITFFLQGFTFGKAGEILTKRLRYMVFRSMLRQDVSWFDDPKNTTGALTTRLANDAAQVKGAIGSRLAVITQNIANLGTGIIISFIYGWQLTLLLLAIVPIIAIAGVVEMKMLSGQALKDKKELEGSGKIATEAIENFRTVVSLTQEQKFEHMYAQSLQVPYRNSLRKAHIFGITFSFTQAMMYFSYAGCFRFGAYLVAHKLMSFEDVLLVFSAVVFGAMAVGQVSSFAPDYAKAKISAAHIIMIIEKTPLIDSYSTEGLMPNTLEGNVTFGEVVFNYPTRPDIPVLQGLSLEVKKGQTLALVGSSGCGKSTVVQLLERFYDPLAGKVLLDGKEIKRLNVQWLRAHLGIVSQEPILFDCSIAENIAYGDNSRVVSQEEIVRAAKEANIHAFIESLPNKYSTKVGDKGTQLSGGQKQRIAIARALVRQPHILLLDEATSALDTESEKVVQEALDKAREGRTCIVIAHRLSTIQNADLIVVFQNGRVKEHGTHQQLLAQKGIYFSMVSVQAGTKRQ

[2] = molecular target: P-glycoprotein (ABCB1, MDR1) (Homo sapiens, UniProt P08183); assay: as §1; assay type: cell-based, CCRF-CEM; conditions: probe calcein-AM
Chain of P-glycoprotein (ABCB1, MDR1) (P08183 whole entry): as above

Saccharomyces cerevisiae [3] = assay: Minimum growth-inhibitory concentration against Saccharomyces cerevisiae ATCC 9763 by agar dilution method by the suspension of a fungi containing ~5 x 10e (7) cells/mL.; assay type: functional
Outline: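 Agar dilution on Sabouraud–dextrose agar plates with graded compound concentrations. A loopful of yeast suspension (about 5 × 10⁷ cells/mL) was streaked on the surface. Plates were incubated at 30 °C for 3 days. MIC is the lowest concentration with no detectable growth.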

[4] = molecular target: T1, ATP-dependent translocase ABCB1; assay: Direct comparison of the antifungal activities with the relative Pgp-inhibitory potencies, calculated by comparing ug/mL IC50(or IC20).; assay type: functional
Saccharomyces cerevisiae [5] = assay: Relative antifungal activity (against Saccharomyces cerevisiae) compared to AbA

Compound	IC50 [1] [nM]	IC20 [2] [nM]	MIC (Saccharomyces cerevisiae [3]) [µg/mL]	Pgp AbA/analogue ratio [4]	antifungal AbA/analogue ratio (Saccharomyces cerevisiae [5])	IC50 ([2]; human, human leukemia CEM cells) [nM]
CC[C@H](C)[C@@H]1NC(=O)[C@@H]2CCCN2C(=O)[C@@H](C)N(C)C(=O)[C@H](CO)NC(=O)[C@H](C(C)C)N(C)C(=O)[C@@H]([C@@H](C)CC)OC(=O)[C@H](C(C)(C)O)N(C)C(=O)[C@H](CC(C)C)NC(=O)[C@H](C(C)C)N(C)C1=O	> 31000	> 31000	> 25	< 0.1	< 0.016	–
CC[C@H](C)[C@@H]1NC(=O)[C@H]2CCCN2C(=O)[C@H](Cc2ccccc2)N(C)C(=O)[C@H](Cc2ccccc2)NC(=O)[C@H](C(C)C)N(C)C(=O)[C@@H]([C@@H](C)CC)OC(=O)[C@H](C(C)(C)O)N(C)C(=O)[C@H](CC(C)C)NC(=O)[C@H](C(C)C)N(C)C1=O	> 2700	1360	1.6 (≈ 1.45 µM)	–	–	–
CC[C@H](C)[C@@H]1NC(=O)[C@@H]2CCCN2C(=O)[C@@H](C)N(C)C(=O)[C@H](Cc2ccc(O)cc2)NC(=O)[C@H](C(C)C)N(C)C(=O)[C@@H]([C@@H](C)CC)OC(=O)[C@H](C(C)(C)O)N(C)C(=O)[C@H](CC(C)C)NC(=O)[C@H](C(C)C)N(C)C1=O	5770	2120	25 (≈ 24 µM)	0.4	–	–
CC[C@H](C)[C@H]1OC(=O)[C@H](C(C)(C)O)N(C)C(=O)[C@H](CC(C)C)NC(=O)[C@H](C(C)C)N(C)C(=O)[C@H](C(C)C)NC(=O)[C@@H]2CCCN2C(=O)[C@H](Cc2ccccc2)N(C)C(=O)[C@H](Cc2ccccc2)NC(=O)[C@H](C(C)C)N(C)C1=O (cyclo(F[NMeF]PV[NMeV]L[NMeVal(β-OH)][Hmp(2R,3S)][NMeV]))	1290	410	0.4 (≈ 0.368 µM)	1.8	–	–
CC[C@@H](C)[C@@H]1NC(=O)[C@@H]2CCCN2C(=O)[C@H](Cc2ccccc2)N(C)C(=O)[C@H](Cc2ccccc2)NC(=O)[C@H](C(C)C)N(C)C(=O)[C@@H](C(C)C)OC(=O)[C@H](C(C)(C)O)N(C)C(=O)[C@H](CC(C)C)NC(=O)[C@H](C(C)C)N(C)C1=O	1100	340	–	2.1	1	–
CC[C@H](C)[C@@H]1NC(=O)[C@@H]2CCCN2C(=O)[C@H](Cc2ccccc2)N(C)C(=O)[C@H](Cc2ccccc2)NC(=O)[C@H](C(C)C)N(C)C(=O)[C@@H]([C@@H](C)CC)OC(=O)[C@H](C(C)(C)O)N(C)C(=O)[C@H](CC(C)C)NC(=O)[C@@H](C(C)C)N(C)C1=O	> 2730	1800	> 25	–	–	–
CC[C@@H](C)[C@@H]1NC(=O)[C@@H]2CCCN2C(=O)[C@H]([C@H](O)c2ccccc2)N(C)C(=O)[C@H](Cc2ccccc2)NC(=O)[C@H](C(C)C)N(C)C(=O)[C@@H]([C@@H](C)CC)OC(=O)[C@H](C(C)(C)O)N(C)C(=O)[C@H](CC(C)C)NC(=O)[C@H](C(C)C)N(C)C1=O	–	810	–	1	0.5	2150
CC[C@H](C)[C@@H]1NC(=O)[C@@H]2CCCN2C(=O)[C@H](Cc2ccccc2)N(C)C(=O)[C@H](Cc2ccccc2)NC(=O)[C@H](C(C)C)N(C)C(=O)[C@@H]([C@@H](C)CC)OC(=O)C(C(C)(C)O)N(C)C(=O)[C@H](CC(C)C)NC(=O)[C@H](C(C)C)N(C)C1=O (some centres not stated)	360	100	–	–	–	–
CC[C@H](C)[C@@H]1NC(=O)[C@@H]2CCCN2C(=O)[C@@H](Cc2ccccc2)N(C)C(=O)[C@H](Cc2ccccc2)NC(=O)[C@H](C(C)C)N(C)C(=O)[C@@H]([C@@H](C)CC)OC(=O)[C@H](C(C)(C)O)N(C)C(=O)[C@H](CC(C)C)NC(=O)[C@H](C(C)C)N(C)C1=O	2730	910	0.2 (≈ 0.182 µM)	–	–	–
